Test results: ChEMBL document CHEMBL1153096, “Properly substituted 1,4-dioxane nucleus favours the selective M3 muscarinic receptor activation” (Bioorg Med Chem, 2009)
The source made the active and inactive calls. The calls are words filed in the database; no cut-off is given here.

What was measured:
[1] = target: T1, Muscarinic acetylcholine receptor M1 (Homo sapiens, UniProt P11229); assay: Displacement of [3H]NMS from human muscarinic M1 receptor expressed in CHO cells by microplate scintillation counting; format: cell-based
T1 sequence (P11229 whole entry): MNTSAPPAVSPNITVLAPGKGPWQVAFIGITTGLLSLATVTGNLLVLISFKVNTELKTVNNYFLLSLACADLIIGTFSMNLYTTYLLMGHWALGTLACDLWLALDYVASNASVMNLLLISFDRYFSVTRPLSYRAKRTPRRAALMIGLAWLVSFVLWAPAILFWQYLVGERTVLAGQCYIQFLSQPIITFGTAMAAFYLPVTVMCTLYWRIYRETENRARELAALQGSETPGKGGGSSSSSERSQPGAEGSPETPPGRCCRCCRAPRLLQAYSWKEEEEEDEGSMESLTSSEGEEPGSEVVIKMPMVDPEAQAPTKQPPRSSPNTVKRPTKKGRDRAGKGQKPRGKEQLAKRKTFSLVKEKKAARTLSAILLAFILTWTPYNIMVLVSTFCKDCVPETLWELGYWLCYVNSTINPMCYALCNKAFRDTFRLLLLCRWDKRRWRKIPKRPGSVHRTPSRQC

[2] = target: T2, Muscarinic acetylcholine receptor M2 (Homo sapiens, UniProt P08172); assay: Displacement of [3H]NMS from human muscarinic M2 receptor expressed in CHO cells by microplate scintillation counting; format: cell-based
T2 sequence (P08172 whole entry): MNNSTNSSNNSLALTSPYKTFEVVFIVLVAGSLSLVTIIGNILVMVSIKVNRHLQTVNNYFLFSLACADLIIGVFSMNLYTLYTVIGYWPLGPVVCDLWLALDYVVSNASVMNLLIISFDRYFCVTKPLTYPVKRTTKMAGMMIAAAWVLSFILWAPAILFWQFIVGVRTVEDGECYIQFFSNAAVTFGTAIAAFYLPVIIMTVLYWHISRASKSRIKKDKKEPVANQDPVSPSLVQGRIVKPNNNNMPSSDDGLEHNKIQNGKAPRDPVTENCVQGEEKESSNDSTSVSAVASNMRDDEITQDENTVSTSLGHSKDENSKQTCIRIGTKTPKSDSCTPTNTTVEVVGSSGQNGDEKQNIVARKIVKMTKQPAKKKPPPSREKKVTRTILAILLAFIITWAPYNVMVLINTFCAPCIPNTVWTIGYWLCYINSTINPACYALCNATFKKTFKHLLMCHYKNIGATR

[3] = target: Muscarinic acetylcholine receptor M3 (Homo sapiens, UniProt P20309); assay: Displacement of [3H]NMS from human muscarinic M3 receptor expressed in CHO cells by microplate scintillation counting; format: cell-based
[4] = target: T3, Muscarinic acetylcholine receptor M4 (Homo sapiens, UniProt P08173); assay: Displacement of [3H]NMS from human muscarinic M4 receptor expressed in CHO cells by microplate scintillation counting; format: cell-based
T3 sequence (P08173 whole entry): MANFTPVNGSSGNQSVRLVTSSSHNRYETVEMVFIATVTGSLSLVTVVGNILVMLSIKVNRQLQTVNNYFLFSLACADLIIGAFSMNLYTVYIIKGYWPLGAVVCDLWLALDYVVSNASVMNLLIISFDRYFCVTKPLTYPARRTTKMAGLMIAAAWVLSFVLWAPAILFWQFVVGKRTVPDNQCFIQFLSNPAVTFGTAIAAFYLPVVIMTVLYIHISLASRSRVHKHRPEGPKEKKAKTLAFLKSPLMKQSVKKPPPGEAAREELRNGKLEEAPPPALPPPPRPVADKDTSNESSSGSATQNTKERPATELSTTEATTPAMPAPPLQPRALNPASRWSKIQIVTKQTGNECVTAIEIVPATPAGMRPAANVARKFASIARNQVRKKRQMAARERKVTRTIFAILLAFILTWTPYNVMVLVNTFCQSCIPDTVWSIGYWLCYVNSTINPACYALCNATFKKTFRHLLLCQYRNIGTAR

[5] = target: T4, Muscarinic acetylcholine receptor M5 (Homo sapiens, UniProt P08912); assay: Displacement of [3H]NMS from human muscarinic M5 receptor expressed in CHO cells by microplate scintillation counting; format: cell-based
T4 sequence (P08912 whole entry): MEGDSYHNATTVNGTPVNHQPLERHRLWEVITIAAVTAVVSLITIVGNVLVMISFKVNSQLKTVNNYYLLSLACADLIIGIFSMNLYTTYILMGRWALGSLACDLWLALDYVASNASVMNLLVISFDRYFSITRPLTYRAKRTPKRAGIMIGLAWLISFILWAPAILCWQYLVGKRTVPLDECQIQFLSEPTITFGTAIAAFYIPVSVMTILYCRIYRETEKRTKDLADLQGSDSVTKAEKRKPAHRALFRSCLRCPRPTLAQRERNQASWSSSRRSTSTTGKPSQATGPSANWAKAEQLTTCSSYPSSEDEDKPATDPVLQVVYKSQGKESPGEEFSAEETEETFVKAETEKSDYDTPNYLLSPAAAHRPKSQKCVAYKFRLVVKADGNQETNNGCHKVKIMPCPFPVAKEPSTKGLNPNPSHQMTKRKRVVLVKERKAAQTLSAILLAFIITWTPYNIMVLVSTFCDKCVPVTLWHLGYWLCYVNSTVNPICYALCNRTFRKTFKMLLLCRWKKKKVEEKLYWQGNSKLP

[6] = species on record: Oryctolagus cuniculus; assay: Agonist activity at muscarinic M1 receptor in New Zealand White rabbit vas deferens assessed as inhibition of electrically-stimulated muscle contraction; format: functional
Method in brief: (§1)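 Prostatic portion of male-free-listed New Zealand white rabbit (3.0-3.5 kg, fasted 24 h) vas deferens in modified Krebs, 31 °C, 95% O2-5% CO2; 45 min stabilisation, field stimulation 2 Hz, 5 ms, 5 V; isometric recording. Cumulative concentration-response curves; pD2 by linear regression; intrinsic activity as fraction of McN-A-343 maximum; means ± SEM of four to six experiments.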

[7] = target: Muscarinic acetylcholine receptor M3 (Cavia porcellus) (UniProt Q8VH26); assay: Intrinsic activity at muscarinic M3 receptor in guinea pig ileum assessed as inhibition of electrically-stimulated muscle contraction relative to bathanecol; format: tissue-based
Method in brief: (§2)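 Male guinea pig (250-350 g, fasted 24 h) ileal segments 2-3 cm, 1.0 g tension, 37 °C, Krebs-Henseleit with carbogen; 45 min equilibration, isometric contractions. Cumulative agonist concentration-response curves; pD2 by linear regression; intrinsic activity relative to bethanechol maximum; means ± SEM of four to six experiments.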

[8] = target: Muscarinic acetylcholine receptor M3 (Cavia porcellus) (UniProt Q8VH26); assay: Agonist activity at muscarinic M3 receptor in guinea pig ileum assessed as inhibition of electrically-stimulated muscle contraction; format: functional, tissue-based; method in brief: as §2
[9] = species on record: Cavia porcellus; assay: Intrinsic activity at muscarinic M4 receptor in guinea pig lung assessed as inhibition of electrically-stimulated muscle contraction relative to bathanecol
Method in brief: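 Male guinea pig peripheral lung strips (15 × 2 × 2 mm) from lower lobe, 0.3 g resting tension, 37 °C, Krebs-Henseleit with carbogen; 45 min equilibration, isometric contractions. Cumulative agonist concentration-response curves; pD2 by linear regression; intrinsic activity relative to bethanechol maximum; means ± SEM of four to six experiments.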

[10] = species on record: Oryctolagus cuniculus; assay: Antagonist activity at muscarinic M1 receptor in New Zealand White rabbit vas deferens assessed as effect on muscle contraction up to 30 uM; format: functional, tissue-based
[11] = Antagonist activity at muscarinic M4 receptor in guinea pig lung assessed as effect on muscle contraction; format: functional, Cavia porcellus
[12] = species on record: Cavia porcellus; assay: Intrinsic activity at muscarinic M2 receptor in guinea pig atrium assessed as inhibition of electrically-stimulated muscle contraction relative to bathanecol; format: tissue-based; conditions: Cardiac atrium
[13] = Agonist activity at muscarinic M2 receptor in guinea pig atrium assessed as inhibition of electrically-stimulated muscle contraction; format: functional, Cavia porcellus, Cardiac atrium
[14] = Agonist activity at muscarinic M4 receptor in guinea pig lung assessed as inhibition of electrically-stimulated muscle contraction; format: functional, Cavia porcellus
[15] = species on record: Cavia porcellus; assay: Selectivity ratio of pD2 for guinea pig muscarinic M3 receptor to pD2 for guinea pig muscarinic M2 receptor
[16] = Selectivity ratio of pD2 for guinea pig muscarinic M3 receptor to pD2 for rabbit M1 receptor
[17] = species on record: Cavia porcellus; assay: Selectivity ratio of pD2 for guinea pig muscarinic M3 receptor to pD2 for guinea pig muscarinic M4 receptor
[18] = species on record: Oryctolagus cuniculus; assay: Intrinsic activity at muscarinic M1 receptor in New Zealand White rabbit vas deferens assessed as inhibition of electrically-stimulated muscle contraction relative to McN-A-343; format: tissue-based; method in brief: as §1
[19] = Antagonist activity at muscarinic M1 receptor in New Zealand White rabbit vas deferens assessed as effect on muscle contraction; format: functional, Oryctolagus cuniculus
[20] = species on record: Cavia porcellus; assay: Antagonist activity at muscarinic M4 receptor in guinea pig lung assessed as effect on muscle contraction up to 10 uM; format: functional

Muscarinic acetylcholine receptor M3, sequence (P20309 whole entry): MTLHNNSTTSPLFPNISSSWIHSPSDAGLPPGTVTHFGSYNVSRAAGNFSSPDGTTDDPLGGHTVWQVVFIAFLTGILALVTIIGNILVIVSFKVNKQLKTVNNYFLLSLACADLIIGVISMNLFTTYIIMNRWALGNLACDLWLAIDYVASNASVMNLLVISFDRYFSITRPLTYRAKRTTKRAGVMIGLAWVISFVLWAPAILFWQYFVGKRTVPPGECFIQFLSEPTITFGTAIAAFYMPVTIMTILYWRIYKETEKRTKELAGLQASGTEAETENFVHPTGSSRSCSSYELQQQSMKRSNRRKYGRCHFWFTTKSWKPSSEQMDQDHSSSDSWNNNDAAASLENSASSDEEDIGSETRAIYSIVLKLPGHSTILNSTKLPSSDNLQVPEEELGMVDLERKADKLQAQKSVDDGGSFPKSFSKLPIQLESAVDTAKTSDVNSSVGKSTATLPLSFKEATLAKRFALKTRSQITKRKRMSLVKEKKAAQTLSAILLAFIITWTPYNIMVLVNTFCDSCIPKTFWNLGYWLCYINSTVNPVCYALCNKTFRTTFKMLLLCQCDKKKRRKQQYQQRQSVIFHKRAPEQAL
Muscarinic acetylcholine receptor M3 (Cavia porcellus), sequence (Q8VH26 1-587): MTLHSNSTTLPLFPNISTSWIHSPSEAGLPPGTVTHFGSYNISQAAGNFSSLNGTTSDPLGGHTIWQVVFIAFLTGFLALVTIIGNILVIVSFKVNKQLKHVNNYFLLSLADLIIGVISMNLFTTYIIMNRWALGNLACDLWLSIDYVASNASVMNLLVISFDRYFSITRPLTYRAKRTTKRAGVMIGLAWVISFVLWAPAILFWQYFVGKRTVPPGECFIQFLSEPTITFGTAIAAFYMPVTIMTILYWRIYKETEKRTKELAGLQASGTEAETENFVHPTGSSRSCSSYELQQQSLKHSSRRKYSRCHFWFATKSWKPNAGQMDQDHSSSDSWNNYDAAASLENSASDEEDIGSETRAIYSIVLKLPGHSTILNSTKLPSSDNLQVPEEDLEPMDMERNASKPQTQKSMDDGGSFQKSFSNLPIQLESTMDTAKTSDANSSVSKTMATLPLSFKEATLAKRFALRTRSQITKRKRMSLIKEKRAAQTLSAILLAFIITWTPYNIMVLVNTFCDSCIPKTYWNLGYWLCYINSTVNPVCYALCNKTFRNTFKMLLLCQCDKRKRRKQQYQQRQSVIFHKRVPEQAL

Structure (SMILES) | Ki [1] [µM] | Ki [2] [µM] | Ki [3] [µM] | Ki [4] [µM] | Ki [5] [µM] | pD2 [6] | Intrinsic activity [7] | pD2 [8] | Intrinsic activity [9] | pKb [10] | pKb [11] | Intrinsic activity [12] | pD2 [13] | pD2 [14] | Selectivity ratio [15] | Selectivity ratio [16] | Selectivity ratio [17] | Intrinsic activity [18] | pKb [19] | pKb [20]
C[C@H]1OC[C@@H](C[N+](C)(C)C)OC1(C)C.[I-] (relative stereo) | 20 | 27.5 | 16.2 | 25.7 | 32.4 | inactive | 0.47 | 5.25 | 0 | inactive | 5.15 |  |  |  |  |  |  |  |  | 
CC1(C)COC[C@@H](C[N+](C)(C)C)O1.[I-] | 47.9 | 18.2 | 21.4 | 44.7 | 28.2 | inactive | 1.16 | 6.94 | 0.18 | inactive |  | 0.73 | 5.03 | 4.85 | 81 | > 275 | 123 |  |  | 
C[C@@H]1O[C@H](C[N+](C)(C)C)COC1(C)C.[I-] (relative stereo) | 67.6 | 60.3 | 32.4 | 57.5 | 52.5 |  | 0.47 | 5.12 |  |  |  | 0.33 | 4.92 |  |  |  |  | 0 | 4.61 | inactive
